GPR7 antagonist = GPR7 receptor antagonists, primary screen, cell-based, fluorescence, single concentration; 1.1% of 290,000 active; inhibition, % at 4.4 µM; Neuropeptides B/W receptor type 1 (Homo sapiens), P48145; GPR7-expressing cells, fluorescence antagonist assay; in the data active = inhibition above about 16%, passing the limit was not always enough;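 note: cells stimulated with the agonist NPW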
Target sequence (P48145 whole entry, looked up): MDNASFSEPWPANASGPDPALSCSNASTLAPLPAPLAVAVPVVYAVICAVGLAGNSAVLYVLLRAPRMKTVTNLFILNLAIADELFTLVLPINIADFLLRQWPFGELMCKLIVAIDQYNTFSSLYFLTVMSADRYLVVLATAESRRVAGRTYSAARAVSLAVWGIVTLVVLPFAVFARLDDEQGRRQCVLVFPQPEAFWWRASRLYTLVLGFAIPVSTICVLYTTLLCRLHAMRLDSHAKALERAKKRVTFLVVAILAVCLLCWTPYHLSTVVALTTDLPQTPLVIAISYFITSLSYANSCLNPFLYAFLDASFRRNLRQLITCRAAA
DAGLB inhibitor = DAGLB lipase inhibitors, primary screen, biochemical, fluorescence, HTS; Diacylglycerol lipase-beta (Homo sapiens), Q8NCG7; HEK293T DAGLB membrane lysate, EnzChek fluorogenic substrate; inhibition, % at 5.17 µM; 0.059% of 340,000 active; AID 504411, 2011; in the data active = inhibition above about 34%
MPTP inh = mitochondrial permeability transition pore inhibitors, primary screen, biochemical, isolated mouse mitochondria, absorbance | Ca2+ swelling absorbance, 30 min | inhibition, % at 10 µM | 1.4% of 360,000 active;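 active = inhibition of 50% or more, scaled per plate between neutral and stimulator controls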
TAAR1 agonist = human TAAR1 agonists, primary screen, Fluo-8 calcium fluorescence, CHO RD-HGA16 cells; vehicle wells 0%, saturating PEA agonist 100%; activation, % at 3 µM; 0.99% of 360,000 active;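 active = activation above the mean activation of all test compounds in the run plus 3 SD, cut at about 38% in these data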
Target sequence (Q96RJ0 whole entry, looked up): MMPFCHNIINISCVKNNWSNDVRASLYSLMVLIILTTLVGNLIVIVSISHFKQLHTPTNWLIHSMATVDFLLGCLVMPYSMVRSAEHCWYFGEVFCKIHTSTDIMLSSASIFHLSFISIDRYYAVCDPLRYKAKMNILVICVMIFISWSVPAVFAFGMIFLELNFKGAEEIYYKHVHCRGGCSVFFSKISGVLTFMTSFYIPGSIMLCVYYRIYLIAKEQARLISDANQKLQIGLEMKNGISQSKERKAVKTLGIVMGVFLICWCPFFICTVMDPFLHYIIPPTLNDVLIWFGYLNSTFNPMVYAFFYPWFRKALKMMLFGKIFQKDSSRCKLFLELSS
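Test system: RD-HGA16 (CHO) cells co-expressing Gα16 and hTAAR1 / Benchmarks: DMSO vehicle as 0%, PEA at EC100 as 100% / Repeats: no replicates (n 1) / Measure: % activation from peak over basal fluorescence ratio, DMSO-to-PEA scaled / Timing: 17-24 h plating, Fluo-8 75 min 37 °C, 30 min RT / Technique: kinetic Fluo-8 calcium fluorescence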
TAAR1 antagonist = human TAAR1 antagonists, primary screen, Fluo-8 calcium fluorescence, CHO RD-HGA16 cells; inhibition, % at 3 µM; 1.5% of 360,000 active; antagonist;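 active = inhibition above a per-plate cutoff, the mean inhibition of test compounds on that plate plus 3 SD, cut at about 49% in these data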
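Test system: CHO RD-HGA16 cells bearing hTAAR1 | Reagent: β-PEA, EC80 | Compound dosing: 3 µM, single point | Schedule: Dye loading 75 min at 37 °C, then 30 min room temperature | Signal: Calcium fluorescence with Fluo-8 | Evaluation: Percent inhibition of PEA-evoked calcium signal, max/basal emission ratio | Control set: DMSO-only wells and EC80 β-PEA-stimulated wells | Repeats: Singlicate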
GPR7 antag conf = GPR7 receptor antagonists, confirmation, cell-based, fluorescence, single concentration; shares compounds with GPR7 antagonist; GPR7-expressing cells, calcium fluorescence antagonist mode; inhibition, % at 4.4 µM; 52% of 2,400 active; AID 1952, 2009; in the data active = inhibition above about 24%;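 note: stimulated with the GPR7 agonist NPW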
MCHR1 antagonist = MCHR1 antagonists in cells, counter-screen for GPR7 antagonist project, cell-based, fluorescence, human; shares compounds with GPR7 antagonist; MCHR1-expressing cells, fluorescence antagonist assay; inhibition, % at 4.4 µM; 62% of 2,400 active; AID 2148, 2009
DAGLB inh conf = DAGLB lipase inhibitors, retest, confirmation, biochemical, fluorescence, HEK293T membranes | shares compounds with DAGLB inhibitor | HEK293T DAGLB membrane lysate, EnzChek fluorogenic substrate | inhibition, % at 5.17 µM | 73% of 190 active;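 active = mean inhibition over triplicate wells above a set limit taken from the primary lipase screen, cut at about 34% in these data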
MPTP counter = fluorescence retest of MPTP screen hits in isolated mitochondria, single concentration. shares compounds with MPTP inh. membrane potential, Rhodamine 123 fluorescence. inhibition, % at 10 µM. 78% of 5,000 active
TAAR1 ag confirm = human TAAR1 agonists, retest of hits, confirmation, Fluo-8 calcium fluorescence, CHO RD-HGA16 cells | shares compounds with TAAR1 agonist | scaled: DMSO 0%, maximal phenethylamine 100% | activation, % at 3 µM | 82% of 2,400 active;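 active = activation above a cutoff set at the run's mean compound activation plus 3 SD, cut at about 39% in these data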
Ga16 nonsel ag = nonselective calcium mobilization agonists, CHO-Ga16 cells, counter-screen for hTAAR1 agonist project, cell-based, fluorescence, CHO-Ga16 parental line; 50% of 2,400 active; Fluo-8 calcium fluorescence; normalized to maximal ATP response, DMSO zero; shares compounds with TAAR1 agonist; activation, % at 3 µM;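 active = activation above the run cutoff, the mean activation over all tested wells plus 3 SD, cut at about 12% in these data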
TAAR1 desens = TAAR1 desensitization by agonist hits, confirmation, counter-screen for TAAR1 agonist project, cell-based, fluorescence, tachyphylaxis; shares compounds with TAAR1 agonist; inhibition, % at 3 µM; CHO RD-HGA16 hTAAR1, Fluo-8 calcium, beta-PEA response inhibition; 46% of 2,400 active; AID 651951, 2012;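 active = inhibition above the run cutoff, the mean inhibition of all test compounds plus 3 SD, cut at about 49% in these data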;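 note: beta-PEA stimulus applied at its EC80; loss of beta-PEA calcium signal after compound pretreatment read as receptor desensitization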
Ga16 antag count = inhibition of ATP-evoked calcium response in CHO-Ga16 cells, counter-screen for TAAR1 agonist project, cell-based, fluorescence. CHO-Ga16 ATP-induced calcium, Fluo-8 fluorescence. inhibition, % at 3 µM. shares compounds with TAAR1 agonist. 39% of 2,400 active;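 active = inhibition above the plate's mean compound inhibition plus 3 SD, computed per plate, cut at about 22% in these data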
A number is an active result; 0 = inactive; - = no result shown; + = active, no number. Most compounds without a hit are left out; they make up all but 4% or so of the library. Cut-off read from the data, not from the text of the source, unless noted: active = inhibition above about 22%; inactive = the rest.

SMILES | GPR7 antagonist | DAGLB inhibitor | MPTP inh | TAAR1 agonist | TAAR1 antagonist | GPR7 antag conf | MCHR1 antagonist | TAAR1 ag confirm | Ga16 nonsel ag | TAAR1 desens | Ga16 antag count | others
COc1ccc(NC(=S)NNc2ccc(S(=O)(=O)Nc3ccccc3C(=O)O)cc2[N+](=O)[O-])cc1 | 0 | 43 | 0 | 0 | 0 | - | - | - | - | - | - | DAGLB inh conf=48
COC(=O)C1=C(C)N(Cc2ccccc2C(F)(F)F)C(=NCc2ccc(OC)cc2)NC1c1ccc(Cl)cc1 (stereo unspecified) | - | - | - | 0 | 0 | - | - | - | - | - | -
COc1cc(N2C[C@@]3(O)CC[C@@H](O)[C@@H](OC)[C@@H]3[C@@](C)(O)[C@@H]2CC=C(C)C)cc(OC)c1OC | - | - | - | 0 | 0 | - | - | - | - | - | -
COc1ccc(C(=O)N2CCN(c3ccc(C)cc3C)CC2)cc1OC | 0 | 0 | 0 | 0 | 0 | - | - | - | - | - | -
CC1(c2ccc(OC(F)F)cc2)NC(=O)N(CC(=O)Nc2ccc(F)cc2)C1=O (stereo unspecified) | 43.3 | 0 | 0 | 77.5 | 0 | 54.4 | 48.1 | 106.7 | 46.6 | 78.5 | 46.0
COc1ccc(C(CCNC(C)c2ccccc2)c2ccc(F)cc2)cc1 (stereo unspecified) | 40 | 0 | 0 | 51 | 0 | 47 | 56 | 66 | 35 | 0 | 34
Clc1ccccc1OCc1nnc(-c2ccccc2Br)o1 | 0 | 0 | 0 | 0 | 0 | - | - | - | - | - | -
Fc1ccc(-c2cc(C(F)(F)C(F)F)[nH]n2)cc1 | 42.2 | - | 0 | 81.4 | 74.9 | 63.8 | 62.7 | 91.4 | 53.4 | 73.6 | 39.2
CC(C)C[C@H]1CN=C(Nc2ccccc2)N1CCCC1CCCCC1 | 55 | 0 | 0 | 58 | 0 | 53 | 39 | 58 | 26 | 0 | 27
CC1(c2ccc(OC(F)F)cc2)NC(=O)N(CC(=O)Nc2ccc(S(N)(=O)=O)cc2)C1=O (stereo unspecified) | 0 | 0 | 0 | 0 | 0 | - | - | - | - | - | -
O=S(=O)(Nc1ccc2c3c(cccc13)CC2)c1ccc(F)cc1 | 0 | 0 | 0 | 0 | 0 | - | - | - | - | - | -
FC(F)C(F)(F)c1cc(-c2ccc(Cl)cc2)n[nH]1 | 30.1 | - | 0 | 63.2 | 0 | 31.9 | 44.0 | 56.8 | 21.8 | 0 | 25.9
CC(C)Cc1ccc(C(C)C(=O)Nc2ccc(O)cc2)cc1 (stereo unspecified) | 83 | 0 | 73 | 119 | 93 | 88 | 95 | 108 | 71 | 101 | 82 | MPTP counter=38
O=C1NC(Cc2ccccc2)c2nc3ccc(F)cc3c(=O)n2-c2cc(Cl)ccc21 (stereo unspecified) | - | - | - | 0 | 0 | - | - | - | - | - | -
CCOc1ccc(NC(=O)CN2C(=O)NC(C)(c3ccc(OC(F)F)cc3)C2=O)cc1 (stereo unspecified) | 75.2 | 0 | 0 | 98.9 | 63.0 | 80.5 | 74.4 | 125.0 | 82.3 | 97.1 | 58.5
CN(C)c1ccc(N=Nc2ccccc2C(=O)OCC(=O)Nc2ccccc2C(F)(F)F)cc1 | 0 | 35 | 0 | 0 | 0 | - | - | - | - | - | - | DAGLB inh conf=59
CC(C(=O)Nc1ccc2c(c1)OCCO2)c1ccc([N+](=O)[O-])cc1 (stereo unspecified) | 47 | 0 | 0 | 128 | 76 | 70 | 51 | 123 | 85 | 78 | 40
C[C@@H]1CN([C@@H](C)CO)C(=O)c2cc(Br)cnc2O[C@@H]1CN(C)S(=O)(=O)c1ccc(F)cc1 | - | 0 | 0 | 0 | 0 | - | - | - | - | - | -
Cc1ccc(/C=C/c2nc3ccccc3c(=O)[nH]2)cc1 | 0 | 0 | 0 | 0 | 0 | - | - | - | - | - | -
CSc1ccccc1C(=O)N1CCc2ccc(NC(=O)c3ccccn3)cc2C1 | - | 0 | 0 | 0 | 0 | - | - | - | - | - | -
CC(=O)c1cccc(NC(=S)NC(=O)Cc2ccc(Cl)cc2)c1 | 36 | 0 | 0 | 94 | 57 | 55 | 35 | 106 | 59 | 85 | 47
COc1cccc(C(=O)Nc2cccc(C(=O)NC3=NN(c4c(Cl)cc(Cl)cc4Cl)C(=O)C3)c2)c1 | 0 | 36 | 0 | 0 | 0 | - | - | - | - | - | - | DAGLB inh conf=0
CCOC(=O)C1(C)CCCN(C(=O)c2cccc(OC(F)(F)F)c2)C1 (stereo unspecified) | - | - | 0 | 0 | 0 | - | - | - | - | - | -
CC(C)C[C@H]1CN=C(Nc2ccccc2)N1CC1CCC1 | 0 | 0 | 0 | 0 | 0 | - | - | - | - | - | -
N#C/C(=C\c1cc2ccccc2nc1N1CCCCC1)C(N)=O | 0 | 0 | 0 | 0 | 0 | - | - | - | - | - | -
CC(C)(C)C(=O)NC(=S)NNC(=O)c1ccc(Cl)cc1Cl | 32 | 0 | 76 | 202 | 104 | 40 | 37 | 144 | 115 | 107 | 92 | MPTP counter=0
CC(C)Cc1ccc(C(C)C(=O)Nc2cccnc2)cc1 (stereo unspecified) | 54 | 0 | 85 | 84 | 63 | 46 | 68 | 126 | 65 | 79 | 43 | MPTP counter=79
CC1(c2ccc(OC(F)F)cc2)NC(=O)N(CC(=O)Nc2cccc(F)c2)C1=O (stereo unspecified) | 93.7 | 0 | 0 | 137.7 | 97.6 | 93.0 | 92.3 | 119.9 | 84.2 | 97.1 | 71.8
COc1cc(-c2coc3c(C(=O)NCc4ccccc4)cccc23)ccc1O | - | - | 0 | 0 | 0 | - | - | - | - | - | -
CC(C)C[C@H]1CN=C(Nc2ccccc2)N1CCCC1CCCC1 | 46 | 0 | 0 | 57 | 0 | 49 | 36 | 74 | 36 | 0 | 24
